ChEMBL document CHEMBL4038330, “Discovery of Potent Orally Active Protease-Activated Receptor 1 (PAR1) Antagonists Based on Andrographolide” (J Med Chem, 2017)

What was measured:
Cavia porcellus [1] = assay: In vivo antagonist activity at PAR1 in guinea pig assessed as inhibition of TRAP-stimulated platelet aggregation at 30 mg/kg, po pretreated for 2 hrs followed by TRAP stimulation measured after 5 mins; format: functional
[2] = Tmax in Wistar rat at 5 mg/kg, po measured up to 24 hrs post dose by HPLC-MS/MS analysis; format: ADME, organism-based; details: in vivo
Method in brief: (§1)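 Male Wistar rats, n = 6 per group, given 1 mg/kg intravenously or 5 mg/kg intragastrically. Blood concentrations followed over 24 h. Non-compartmental analysis; values as median ± SD. Bioavailability from oral versus intravenous exposure.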

[3] = Apparent clearance in Wistar rat at 1 mg/kg, iv administered as bolus dose measured up to 24 hrs post dose by HPLC-MS/MS analysis; format: ADME, organism-based; details: in vivo, read-out: CL(app) (converted); method in brief: as §1
Rattus norvegicus [4] = assay: VRT (0 to infinity) in Wistar rat at 1 mg/kg, iv administered as bolus dose measured up to 24 hrs post dose by HPLC-MS/MS analysis; format: ADME, organism-based; details: in vivo
Cavia porcellus [5] = assay: In vivo antagonist activity at PAR1 in guinea pig assessed as inhibition of TRAP-stimulated platelet aggregation at 10 mg/kg, po pretreated for 2 hrs followed by TRAP stimulation measured after 5 mins; format: functional
Rattus norvegicus [6] = assay: Toxicity in Wistar rat assessed as behavioral abnormalities at 1 mg/kg, iv measured up to 24 hrs post dose; format: organism-based; details: in vivo
Method in brief: (§2)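 Male Wistar rats given 1 mg/kg iv or 5 mg/kg intragastrically. Behaviour observed for abnormalities over the 24 h sampling period.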

[7] = target: T1, Proteinase-activated receptor 1 (Homo sapiens, UniProt P25116); assay: Antagonist activity at human PAR1 expressed in HEK293 cells co-expressing Galpha15 assessed as inhibition of haTRAP-induced calcium mobilization preincubated for 15 mins followed by haTRAP addition by calcium-4 dye based FLIPR assay; format: functional, cell-based
T1 sequence (P25116 whole entry): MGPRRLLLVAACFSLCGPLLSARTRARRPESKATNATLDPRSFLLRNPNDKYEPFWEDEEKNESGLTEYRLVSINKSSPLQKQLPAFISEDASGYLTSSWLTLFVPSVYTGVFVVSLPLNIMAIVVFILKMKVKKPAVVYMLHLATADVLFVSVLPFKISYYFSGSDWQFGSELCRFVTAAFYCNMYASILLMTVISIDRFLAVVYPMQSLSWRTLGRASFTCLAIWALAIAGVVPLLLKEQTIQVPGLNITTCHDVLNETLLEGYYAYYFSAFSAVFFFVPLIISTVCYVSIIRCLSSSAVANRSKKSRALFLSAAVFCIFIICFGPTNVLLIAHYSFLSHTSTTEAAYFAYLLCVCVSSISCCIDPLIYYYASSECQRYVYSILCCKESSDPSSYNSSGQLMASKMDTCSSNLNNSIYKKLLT

[8] = Tmax in Wistar rat at 1 mg/kg, iv administered as bolus dose measured up to 24 hrs post dose by HPLC-MS/MS analysis; format: ADME, organism-based; details: in vivo; method in brief: as §1
[9] = system: ADP-stimulated platelet aggregation; assay: Toxicity in guinea pig assessed as inhibition of ADP-stimulated platelet aggregation at 10 mg/kg, po pretreated for 2 hrs followed by ADP stimulation measured after 5 mins; format: organism-based, Cavia porcellus; details: in vivo
Plasma [10] = assay: Drug metabolism in Wistar rat plasma assessed as [M2+O] metabolite formation at 5 mg/kg, po administered as single dose measured at 3 hrs post dose by LC-HRMS analysis; format: ADME, organism-based; details: in vivo
Method in brief: (§3)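 Rats dosed orally at 10 mg/kg or 5 mg/kg. Plasma taken at 3.0 h after dosing. Parent and metabolites detected by extracted ion chromatograms.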

Plasma [11] = assay: Stability in Wistar rat assessed as parent compound level in plasma at 5 mg/kg, po administered as single dose measured at 3 hrs post dose by LC-HRMS analysis; format: ADME, organism-based; details: in vivo; method in brief: as §3
Platelet [12] = assay: Effect on ADP-stimulated platelet aggregation in human platelet-rich plasma up to 10 uM preincubated for 20 mins followed by ADP stimulation measured after 5 mins by aggregometric analysis; format: ADME, cell-based
Method in brief: (§4)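 Human platelet-rich plasma stimulated with TRAP 15 µM, ADP 10 µM or collagen 5 µg/mL. ADP and collagen tests went up to 10 µM compound. Three separate experiments per agonist. Mean IC50 taken from IC50s of the independent experiments; values given as median ± SD.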

Rattus norvegicus [13] = assay: Toxicity in Wistar rat assessed as body weight at 5 mg/kg, po measured up to 24 hrs post dose; format: organism-based; details: in vivo
Plasma [14] = assay: Drug metabolism in Wistar rat plasma assessed as [M2+O-2H] metabolite formation at 5 mg/kg, po administered as single dose measured at 3 hrs post dose by LC-HRMS analysis; format: ADME, organism-based; details: in vivo; method in brief: as §3
[15] = Apparent volume of distribution in Wistar rat at 1 mg/kg, iv administered as bolus dose measured up to 24 hrs post dose by HPLC-MS/MS analysis; format: ADME, organism-based; details: in vivo, read-out: Vd(app); method in brief: as §1
[16] = Apparent terminal half life in Wistar rat at 1 mg/kg, iv administered as bolus dose measured up to 24 hrs post dose by HPLC-MS/MS analysis; format: ADME, organism-based; details: in vivo, read-out: betat1/2(app) (converted); method in brief: as §1
Rattus norvegicus [17] = assay: Toxicity in Wistar rat assessed as body weight at 1 mg/kg, iv administered as bolus dose measured up to 24 hrs post dose; format: organism-based; details: in vivo; method in brief: as §1
[18] = AUC (0 to infinity) in Wistar rat at 5 mg/kg, po measured up to 24 hrs post dose by HPLC-MS/MS analysis; format: ADME, organism-based; parameters: dose 5 mg/kg, time infinity, route oral; details: in vivo
Method in brief: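 Male Wistar rats, n = 6 per group, dosed intragastrically at 5 mg/kg or intravenously at 1 mg/kg. Blood concentrations followed over 24 h. Parameters from non-compartmental analysis, reported as median ± SD.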

[19] = Cmax in Wistar rat at 1 mg/kg, iv administered as bolus dose measured up to 24 hrs post dose by HPLC-MS/MS analysis; format: ADME, organism-based; parameters: dose 1 mg/kg, route intravenous; details: in vivo; method in brief: as §1
[20] = Cmax in Wistar rat at 5 mg/kg, po measured up to 24 hrs post dose by HPLC-MS/MS analysis; format: ADME, organism-based; parameters: dose 5 mg/kg, route oral; details: in vivo; method in brief: as §1
[21] = Apparent terminal half life in Wistar rat at 5 mg/kg, po measured up to 24 hrs post dose by HPLC-MS/MS analysis; format: ADME, organism-based; details: in vivo, read-out: betat1/2(app) (converted); method in brief: as §1
Cavia porcellus [22] = assay: In vivo antagonist activity at PAR1 in guinea pig assessed as inhibition of thrombin-stimulated platelet aggregation at 10 mg/kg, po pretreated for 2 hrs followed by thrombin stimulation measured after 5 mins; format: functional
[23] = Oral bioavailability in Wistar rat at 5 mg/kg measured up to 24 hrs post dose by HPLC-MS/MS analysis; format: ADME, organism-based; details: in vivo; method in brief: as §1
Rattus norvegicus [24] = assay: Toxicity in Wistar rat assessed as behavioral abnormalities at 5 mg/kg, po measured up to 24 hrs post dose; format: organism-based; details: in vivo; method in brief: as §2
[25] = MRT (0 to infinity) in Wistar rat at 5 mg/kg, po measured up to 24 hrs post dose by HPLC-MS/MS analysis; format: ADME, organism-based; details: in vivo; method in brief: as §1
Rattus norvegicus [26] = assay: Apparent volume of distribution in Wistar rat at 5 mg/kg, po measured up to 24 hrs post dose by HPLC-MS/MS analysis; format: ADME, organism-based; details: in vivo; method in brief: as §1
Rattus norvegicus [27] = assay: AUMC (0 to infinity) in Wistar rat at 1 mg/kg, iv administered as bolus dose measured up to 24 hrs post dose by HPLC-MS/MS analysis; format: ADME, organism-based; details: in vivo; method in brief: as §1
Platelet [28] = assay: Effect on collagen-stimulated platelet aggregation in human platelet-rich plasma up to 10 uM preincubated for 20 mins followed by collagen stimulation measured after 5 mins by aggregometric analysis; format: ADME, cell-based; method in brief: as §4

CC1CC[C@@H]2C(C)(C)[C@H](O)CC[C@@]2(C)[C@@H]1/C=C/c1ccc(-c2cccc(F)c2)cn1 (single isomer, unassigned)
inhibition in vivo at 30 mg/kg (Cavia porcellus [1]): 98.7% | Tmax [2]: 2.5 h | clearance [3]: 31.7 mL/min/kg | VRT (Rattus norvegicus [4]): 7.6 ha2 | inhibition in vivo at 10 mg/kg (Cavia porcellus [5]): 87.6% | Activity (Rattus norvegicus [6]): Non-Toxic | IC50 [7]: 1100 nM | Tmax [8]: 1.2 min | inhibition at 5 min [9]: 6.7% | Drug metabolism (Plasma [10]): Metabolite_Detected | Stability (Plasma [11]): Stable | Activity (Platelet [12]): Non-Toxic | Activity (Rattus norvegicus [13]): 224 g | Drug metabolism (Plasma [14]): Metabolite_Detected | Vd [15]: 5.7 L/kg | half-life [16]: 2 h | Activity (Rattus norvegicus [17]): 226 g | AUC(0-inf) [18]: 1450 ng·h/mL | Cmax [19]: 1730 ng/mL | Cmax [20]: 229 ng/mL | half-life [21]: 3.1 h | inhibition in vivo at 10 mg/kg (Cavia porcellus [22]): 66.9% | bioavailability [23]: 52.5% | Activity (Rattus norvegicus [24]): Non-Toxic | MRT inf [25]: 5.6 h | Vd(app) (Rattus norvegicus [26]): 20 L/kg | AUMC (Rattus norvegicus [27]): 1135 ng·h/mL | Activity (Platelet [28]): Non-Toxic
